Scp1 inh = blocks human Scp-1 phosphatase activity. Recombinant Scp1, phosphopeptide, malachite green phosphate absorbance. Q9GZU7. 0.88% of 340,000 active. inhibition, % at 20 µM. AID 493091;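 active = inhibition above about 50% at 20 µM, limit read from the data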;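 note: plate controls were DMSO wells with enzyme for no effect and wells lacking enzyme for full effect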
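Test system: SCP-1 phosphatase catalytic domain, residues 76-261 | Compound dosing: One concentration, 20 µM, with 1.0% DMSO | Schedule: 45 min room-temperature reaction, 5 min colour, 30 min stabiliser | Detection: Absorbance at 630 nm | Read-out basis: % inhibition of SCP-1 phosphate liberation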
CSN deneddyl inh = blocks human CSN-mediated cullin deneddylation; inhibition, % at 12.5 µM; Q92905; Purified CSN, SCF-Nedd8-OG deneddylation, fluorescence polarization; 0.38% of 360,000 active;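 active = pattern-corrected inhibition above about 35%, with an unprinted fluorescence ratio check between 0.5 and 1.5, limit read from the data, passing the limit was not always enough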;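 note: 0% = enzyme with substrate and 100% = substrate without enzyme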
Target sequence (Q92905 whole entry, looked up, one chain of several): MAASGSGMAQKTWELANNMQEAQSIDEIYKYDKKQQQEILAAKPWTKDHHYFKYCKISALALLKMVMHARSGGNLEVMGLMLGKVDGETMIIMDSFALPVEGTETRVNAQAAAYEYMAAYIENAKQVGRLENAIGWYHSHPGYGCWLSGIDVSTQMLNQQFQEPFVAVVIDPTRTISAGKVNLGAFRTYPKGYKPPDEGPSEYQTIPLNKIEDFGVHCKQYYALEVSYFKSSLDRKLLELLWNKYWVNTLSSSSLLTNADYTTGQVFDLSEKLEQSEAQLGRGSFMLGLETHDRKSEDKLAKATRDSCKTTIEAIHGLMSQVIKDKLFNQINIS
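Assay system: purified human Csn5 enzyme expressed in HEK293T cells; measure: % inhibition; also added: SCFSkp2-Nedd8OG substrate at 10 nM final; technique: fluorescence polarization; times: reaction 90 min, room temperature; medium: Tris buffer pH 7.5, NaCl, DTT, Tween-20, trehalose, ovalbumin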
STEP block = STEP (human) phosphatase inhibition. P54829. recombinant STEP, OMFP fluorogenic substrate, fluorescence. inhibition, % at 20 µM. 0.25% of 360,000 active;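 active = inhibition at 20 µM, scaled per plate between control wells, above about 37%, limit read from the data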;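 note: 0% = DMSO with enzyme and substrate and 100% = substrate only without enzyme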
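System: STEP (striatal-enriched tyrosine phosphatase) enzyme, cell-free; medium: Bis-Tris pH 6.0 buffer with DTT, detergent; dosing: 20 µM, 1% DMSO; times: reaction 20 min, ambient temperature; detection: fluorescence, 480/540 nm; read-out basis: normalized % inhibition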
LMPTP inh = LMPTP (human) inhibition; P24666; recombinant LMPTP-A, OMFP fluorogenic substrate, fluorescence intensity; inhibition, % at 20 µM; 0.22% of 360,000 active; AID 651560;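 active = compounds that cut the enzyme signal by at least half of the control window in the single-dose screen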;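 note: plate controls were DMSO wells with enzyme plus substrate for no effect and substrate without enzyme for full effect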
Target sequence (P24666 whole entry, looked up): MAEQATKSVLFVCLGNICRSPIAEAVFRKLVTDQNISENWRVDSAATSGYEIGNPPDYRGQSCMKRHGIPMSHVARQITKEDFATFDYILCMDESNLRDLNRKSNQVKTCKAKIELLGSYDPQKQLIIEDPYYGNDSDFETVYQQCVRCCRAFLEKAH
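test system = LMPTP-A | amount = 0.625 nM LMPTP-A final | reagent = fluorogenic phosphatase substrate OMFP at 400 µM final | incubation = 50 min at room temperature | benchmarks = no-enzyme low control, uninhibited high control | medium = Bis-Tris pH 6.0, DTT, detergent | signal = fluorescence intensity of OMFP turnover product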
DNMT1 block = inhibitors of human DNMT1; P26358; DNMT1 molecular beacon, Hinp1I cleavage, fluorescence; inhibition (reported as % activation of signal), % at 10 µM; 0.83% of 360,000 active; in the data active = inhibition above about 50%
SUMO1-SIM PPI = SUMO1-SIM interaction modulation; SUMO1 binding to a labelled peptide, TR-FRET, 1 h; inhibition, % at 20 µM; 0.33% of 360,000 active; in the data active = inhibition above about 37%
Target sequence (P63165 whole entry, looked up): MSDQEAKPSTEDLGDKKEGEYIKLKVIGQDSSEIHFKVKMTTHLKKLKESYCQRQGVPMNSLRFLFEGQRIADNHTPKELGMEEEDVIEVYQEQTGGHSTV
DNMT1 inh conf = confirmation of human DNMT1 inhibitors; AID 602385; DNMT1 molecular beacon HinP1I cleavage, fluorescence; shares compounds with DNMT1 block; inhibition, % at 10 µM; 8% of 2,300 active;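 active = average inhibition of at least 30% in the single-concentration confirmation test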
Beacon interf = beacon fluorescence artifact counter-screen | shares compounds with DNMT1 block | DNMT1 molecular beacon spectral interference counterscreen, fluorescence 485/520 | AID 602387 | 1% of 2,300 active | activation (fluorescence interference), % at 10 µM;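 active = activation of at least 30% at 10 µM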;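 note: DNMT1 catalytic domain with a HinP1I cleavage step and a FAM/dabcyl DNA beacon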
* marks the source's active call; other numbers are inactive results; nt = no result given. Hits are enriched below; roughly 2% of the tested compounds scored in any of these assays.

SMILES	Scp1 inh	CSN deneddyl inh	STEP block	LMPTP inh	DNMT1 block	SUMO1-SIM PPI	DNMT1 inh conf	Beacon interf
COc1ccc(Cc2c(-c3ccco3)nc3ccc(Br)cn23)c(C)c1	nt	17	4	20	102*	5	13	2
CC1CCc2sc(C(=O)N(C)CC(=O)Nc3ccc(N4CCOCC4)cc3)cc2C1 (stereo not drawn)	-11	-3	-3	0	-3	-3	nt	nt
O=[N+]([O-])c1ccc(F)cc1OCc1cccc(S(=O)(=O)N2CCOCC2)c1	-5	-8	0	0	82*	-13	5	8
O=C1CC(c2ccco2)CC(O)=C1C=Nc1cc(Cl)ccc1O (stereo not drawn)	72*	23	4	9	89*	21	3	-2
O=C(O)c1cccc(-n2cccc2/C=C2\NC(=O)N(Cc3ccc(F)cc3)C2=O)c1	46	21	6	4	107*	2	16	3
CCOC(=O)c1nn(-c2ccc(C)cc2)c(=O)cc1OCC(=O)Nc1cccc(OC)c1	-6	3	-1	0	1	4	nt	nt
Cc1c(C(N)=O)sc2ncn(CC(=O)OC(C)C)c(=O)c12	-5	4	-4	-1	78*	2	2	6
CCOC(=O)c1ccc(CNS(=O)(=O)c2c(C)ccc3nsnc23)o1	1	1	0	-1	69*	-21	4	4
CCc1ccc(OC(C)C(=O)Nc2ccc(S(=O)(=O)Nc3nccs3)cc2)cc1 (stereo not drawn)	-10	2	-3	0	-4	7	nt	nt
O=C1c2ccccc2C(=O)N1CCCCN(C(=O)c1cc2ccccc2oc1=O)c1ccc(F)cc1F	-16	2	0	3	1	-6	nt	nt
Cc1[nH]n(-c2ncc(-c3ccc(Cl)cc3)s2)c(=O)c1C(c1ccc(Cl)cc1)C(C#N)C#N (stereo not drawn)	8	5	1	6	83*	16	8	0
Cc1cccc(C)c1NC(=O)COc1ccc2c(C)c(Cc3ccccc3)c(=O)oc2c1C	-2	2	1	0	57*	1	0	-5
CCOc1ccccc1N1CC(C(=O)N2CCOCC2)CC1=O (stereo not drawn)	-7	3	5	-1	3	2	nt	nt
CCCCCCc1cc2cc(-c3nnc(-c4ccccc4OC)o3)c(=O)oc2cc1O	7	87	-4	2	100*	3	6	11
COC(=O)c1ccc2c(=O)[nH]c(COC(=O)c3c(-c4ccccc4Cl)noc3C)nc2c1	-6	3	1	1	-4	3	nt	nt
O=C(NCSc1ccnc(SCNC(=O)c2ccc(F)cc2)n1)c1ccc(F)cc1	38	22	6	0	52*	2	3	-6
O=C(Nc1ccc(N2CCCC2)cc1)c1cc2ccccc2o1	0	19	1	26	65*	-27	4	-2
O=C(CCN1C(=O)c2ccccc2C1=O)Nc1ccc(-c2nc3ccccc3o2)cc1	4	7	0	0	42	1	nt	nt
O=C(CSc1nc2ccccc2c2nc3ccccc3n12)NCc1ccco1	25	27	2	6	71*	6	15	1
O=C(/C=C/c1c(F)cccc1Cl)N1CCOCC1	-5	1	-1	0	-1	-1	nt	nt
O=C(COc1ccc(/C=N/NC(=O)c2cc3ccccc3o2)cc1Br)Nc1ccccc1	83*	125*	64*	29	64*	-1	-3	-9
CCOc1ccccc1NS(=O)(=O)c1cn(C)nc1C	-7	-3	-3	1	-1	2	nt	nt
O=C(COC(=O)C1=NN(c2ccccc2)C(=O)CC1)NCc1ccccc1Cl	-5	-4	-2	0	1	-1	nt	nt
COc1ccc(Cc2c(-c3ccco3)nc3ccc(Cl)cn23)c(C)c1	nt	40*	2	8	84*	4	3	0
O=C(/C=C/c1ccc(Cl)cc1Cl)N1CCN(c2ccccc2[N+](=O)[O-])CC1	-14	5	4	7	92*	0	1	-2
SMILES	Scp1 inh	CSN deneddyl inh	STEP block	LMPTP inh	DNMT1 block	SUMO1-SIM PPI	DNMT1 inh conf	Beacon interf
O=C(Nc1nc2ccccc2s1)C1CC(=O)N(c2ccccc2)C1 (stereo not drawn)	-4	3	-4	0	0	0	nt	nt
CSc1nc(NCCOCCO)c2sc3nc(-c4ccco4)c4c(c3c2n1)CCC4	0	42	2	2	87*	23	20	19
NS(=O)(=O)c1ccc(N/C=C\C(=O)c2ccc3ccccc3c2)cc1	-1	14	3	12	88*	3	2	3
N#C/C(=C\c1ccc(-c2ccccc2Cl)o1)C(=O)Nc1nc2ccccc2s1	-3	2	1	4	88*	13	12	-7
COC(=O)c1ccccc1NC(=O)c1cc2ncc(Br)cn2n1	40	6	7	5	68*	1	0	-4
COCCn1c2nc(=O)n(-c3ccccc3)c(=O)c-2nc2ccccc21	nt	-71	-79	-5	99*	-28	46*	72*
O=c1oc(-c2cccs2)nc2sc3c(c12)CCC3	-9	2	0	-1	18	-3	nt	nt
COC(=O)/C(=C\c1ccc([N+](=O)[O-])o1)NC(=O)c1ccccc1	-3	3	2	0	5	-20	nt	nt
O=C(COc1ccccc1[N+](=O)[O-])Nc1ccc2oc(=O)ccc2c1	1	-3	6	13	18	22	nt	nt
CCOC(=O)C1CCN(S(=O)(=O)c2cc(C(=O)N3CCCCC3)ccc2OC)CC1	-5	-2	-2	0	-1	-1	nt	nt
COC(OC)c1ccc(C#N)c(SCc2ccc(C)cc2)n1	-11	0	4	1	-3	3	nt	nt
Cc1ccccc1NC(=O)c1ccccc1N(C)S(=O)(=O)c1ccccc1	-14	-4	4	-1	0	-3	nt	nt
Cc1ccc(C)c(S(=O)(=O)N2CCN(C(=O)/C=C/c3ccco3)CC2)c1	23	23	-1	3	76*	-1	7	2
O=c1nc(-c2ccccc2)n(-c2ccccc2)[nH]1	0	-6	-1	-1	5	4	nt	nt
